Tests used:
Type in all cases: functional
Cavia porcellus [1] = species: Cavia porcellus; assay: Compound was evaluated for its effect on LTD4-induced contraction of guinea pig trachea
Summary of the method: (§1)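 Isolated guinea pig tracheal spiral strips were contracted with LTC4 or LTD4, with antagonist at 3×10^-6 M versus untreated control. Responses are expressed as percentage of the tissue's maximal response to carbachol (1 mM). Potency is given as -log of the agonist concentration (M) giving a half-maximal response. pKB = -log([B]/(dose ratio - 1)), where dose ratio = treated ED50 ÷ control ED50. Control vs treated compared by unpaired Student's t test.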

Cavia porcellus [2] = species: Cavia porcellus; assay: Compound was evaluated for its effect on LTC4-induced contraction of guinea pig trachea. percentage of maximal response of tissue to carbachol; summary of the method: as §1
Cavia porcellus [3] = species: Cavia porcellus; assay: Compound was evaluated for its effect on LTD4-induced contraction of guinea pig trachea. percentage of maximal response of tissue to carbachol; summary of the method: as §1
Cavia porcellus [4] = species: Cavia porcellus; assay: Compound was evaluated for its effect on LTC4-induced contraction of guinea pig trachea; summary of the method: as §1

SMILES: CCCc1c(OCCCCc2nnn[nH]2)ccc(C(C)=O)c1O [TOMELUKAST]
- -Log ED50 (Cavia porcellus [1]): 7.49
- pKB (Cavia porcellus [1]): 5.63
- Max contractility (Cavia porcellus [2]): 73%
- Max contractility (Cavia porcellus [3]): 57%
- -Log ED50 (Cavia porcellus [4]): 7.47
- pKB (Cavia porcellus [4]): 5.74
